The results in this text go back to ChEMBL document CHEMBL1158765, “Cyclic peroxides derived from the marine sponge Plakortis simplex” (J Nat Prod, 2005).

Common to all, as to type: functional, cell-based
Assay [1] in a line: Antitumor activity against human GXF251L cells. As to conditions: GXF 251L. In outline: (§1)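 Human tumor cell lines derived from patient tumors grown subcutaneously in NMRI nu/nu mice, cultured as monolayers and exposed to test compounds. Surviving cells were stained with a fluorescent dye. Doubling times 24-35 h. IC50 taken from concentration-dependent T/C values. Where not reached within the test range, IC extrapolated by linear regression if within 3-fold of the highest concentration.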

A short description of assay [2]: Antitumor activity against human LXF 529L cells. In outline: as §1
Assay [3] is described as follows: Antitumor activity against human MAXF 401NL cells. In outline: as §1
Assay [4] is described as follows: Antitumor activity against human MEXF 642NL cells. In outline:
as §1

Assay [5] is described as follows: Antitumor activity against human UXF 1138L cells. In outline: as §1
Assay [6] in a line: Antitumor activity against human RXF 486L cells. In outline:
as §1

Each structure is given as a SMILES string. Values after ≈ are worked out from the molar mass of the structure shown.

As a reminder, the IC50 is the concentration that gives 50% inhibition. Turning to `CCCCC[C@@]1(CC)C=C(CC)[C@@H](CC(=O)OC)OO1` (relative stereo), the IC50 in assay [1], in assay [2], in assay [3], in assay [4], in assay [5] and in assay [6] was over 10 µg/mL in each case.

As for `CCCCCC[C@@]1(CC)C=C(CC)[C@@H](CC(=O)OC)OO1` (relative stereo), the concentration for half-maximal inhibition (IC50) in assay [1] amounted to 8.3 µg/mL (≈ 27.8 µM); in assay [2], 7.7 µg/mL (≈ 25.8 µM); in assay [4] it was 7.2 µg/mL (≈ 24.1 µM); in assay [5] it was 14.4 µg/mL (≈ 48.3 µM); in assay [6], 14.1 µg/mL (≈ 47.2 µM).
